From ChEMBL document CHEMBL1139183, “Potent and selective xanthine-based inhibitors of phosphodiesterase 5” (Bioorg Med Chem Lett, 2007)

Columns and labels:
[1] = target: cGMP-specific 3',5'-cyclic phosphodiesterase (Homo sapiens, UniProt O76074); test: Inhibition of human platelet PDE5 by [3H]cGMP scintillation proximity assay
[2] = target: Phosphodiesterase 3 (Homo sapiens, UniProt Q14432+Q13370); test: Inhibition of human platelet PDE3 by [3H]cGMP scintillation proximity assay
[3] = Inhibition of bovine PDE6 by [3H]cGMP scintillation proximity assay; set-up: species or system Bos taurus
[4] = Inhibition of bovine PDE1 by [3H]cGMP scintillation proximity assay; set-up: species or system Bos taurus
[5] = Permeability from apical to basolateral side of Caco-2 cell membrane; type: ADME, cell-based; settings: human
[6] = Oral bioavailability in dog at 2.5 mg/kg; type: ADME, organism-based, Canis lupus familiaris; settings: in vivo
Outline: (§1)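 Dog pharmacokinetics: clearance, half-life and Vss came from IV dosing. Bioavailability came from oral dosing at 2.5 mg/kg. Values are means ± SEM.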

[7] = Clearance in rat at 0.8 mg/kg, iv; type: ADME, organism-based; set-up: dose 0.8 mg/kg, route intravenous; settings: in vivo
Outline: (§2)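 Rat pharmacokinetics: IV bolus at 0.8 mg/kg gave clearance, half-life and Vss. […] Values are means ± SEM.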

[8] = Half life in rat at 0.8 mg/kg, iv; type: ADME, organism-based; set-up: dose 0.8 mg/kg, route intravenous; settings: in vivo; outline: as §2
[9] = Volume of distribution at steady state in rat; type: ADME, organism-based; settings: in vivo, read-out: Vdss; outline: as §2
[10] = Intrinsic clearance in human microsomes; type: ADME, Microsome
[11] = target: T1, Adenosine receptor A1 (Homo sapiens, UniProt P30542); test: Inhibition of adenosine A1 receptor
T1 sequence (P30542 whole entry): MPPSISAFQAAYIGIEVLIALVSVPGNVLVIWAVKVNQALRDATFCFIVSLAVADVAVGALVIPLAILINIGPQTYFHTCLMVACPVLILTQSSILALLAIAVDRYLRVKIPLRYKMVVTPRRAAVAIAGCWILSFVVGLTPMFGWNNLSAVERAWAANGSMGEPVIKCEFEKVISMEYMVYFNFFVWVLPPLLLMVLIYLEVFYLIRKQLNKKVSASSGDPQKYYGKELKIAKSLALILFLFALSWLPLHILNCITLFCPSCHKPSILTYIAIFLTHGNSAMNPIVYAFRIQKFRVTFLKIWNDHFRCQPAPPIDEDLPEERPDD
Outline: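 Binding was profiled in a contract Spectrum Screen panel of 111 receptors. Adenosine A1 activity was reported as Ki.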

[12] = Intrinsic clearance in rat microsomes; type: ADME, Microsome
[13] = Volume of distribution at steady state in dog; type: ADME, organism-based, Canis lupus familiaris; settings: in vivo, read-out: Vdss; outline: as §1
[14] = Bioavailability in rat at 3.3 mg/kg, intraduodenally; type: ADME, organism-based; settings: in vivo; outline: as §2
[15] = Intrinsic clearance in dog microsomes; type: ADME, Canis lupus familiaris, Liver, Microsome
[16] = Clearance in iv dosed dog; type: ADME, organism-based, Canis lupus familiaris; settings: in vivo; outline: as §1
[17] = Inhibition of adenosine transporter; set-up: species or system Homo sapiens
[18] = Half life in dog at 0.2 mg/kg, iv; type: ADME, organism-based, Canis lupus familiaris; set-up: dose 0.2 mg/kg, route intravenous; settings: in vivo; outline: as §1
[19] = target: 3',5'-cyclic-AMP phosphodiesterase 4B (Homo sapiens, UniProt Q07343); test: Inhibition of human recombinant PDE4B by […] scintillation proximity assay
3',5'-cyclic-AMP phosphodiesterase 4B, sequence (Q07343 whole entry): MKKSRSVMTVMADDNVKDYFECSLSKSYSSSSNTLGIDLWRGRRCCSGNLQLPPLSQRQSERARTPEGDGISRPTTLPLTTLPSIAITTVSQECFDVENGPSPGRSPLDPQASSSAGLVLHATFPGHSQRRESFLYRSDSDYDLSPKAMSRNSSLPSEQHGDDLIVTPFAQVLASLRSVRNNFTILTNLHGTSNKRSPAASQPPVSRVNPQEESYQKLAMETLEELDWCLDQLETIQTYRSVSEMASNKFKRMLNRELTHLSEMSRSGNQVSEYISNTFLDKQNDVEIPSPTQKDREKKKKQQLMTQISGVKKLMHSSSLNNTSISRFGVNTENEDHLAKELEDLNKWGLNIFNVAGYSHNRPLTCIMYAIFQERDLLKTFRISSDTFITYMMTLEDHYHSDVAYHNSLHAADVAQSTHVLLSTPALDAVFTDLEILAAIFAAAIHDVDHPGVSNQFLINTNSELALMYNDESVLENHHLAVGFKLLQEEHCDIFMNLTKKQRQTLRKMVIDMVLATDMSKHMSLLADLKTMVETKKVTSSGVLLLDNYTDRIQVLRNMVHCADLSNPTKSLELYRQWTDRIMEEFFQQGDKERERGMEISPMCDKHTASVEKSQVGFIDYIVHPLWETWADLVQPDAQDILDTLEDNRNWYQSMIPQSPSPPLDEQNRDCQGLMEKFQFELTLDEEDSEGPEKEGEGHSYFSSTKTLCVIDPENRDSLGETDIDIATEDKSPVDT

[20] = target: 3',5'-cyclic-AMP phosphodiesterase 4D (Homo sapiens, UniProt Q08499); test: Inhibition of human recombinant PDE4D by […] scintillation proximity assay
3',5'-cyclic-AMP phosphodiesterase 4D, sequence (Q08499 whole entry): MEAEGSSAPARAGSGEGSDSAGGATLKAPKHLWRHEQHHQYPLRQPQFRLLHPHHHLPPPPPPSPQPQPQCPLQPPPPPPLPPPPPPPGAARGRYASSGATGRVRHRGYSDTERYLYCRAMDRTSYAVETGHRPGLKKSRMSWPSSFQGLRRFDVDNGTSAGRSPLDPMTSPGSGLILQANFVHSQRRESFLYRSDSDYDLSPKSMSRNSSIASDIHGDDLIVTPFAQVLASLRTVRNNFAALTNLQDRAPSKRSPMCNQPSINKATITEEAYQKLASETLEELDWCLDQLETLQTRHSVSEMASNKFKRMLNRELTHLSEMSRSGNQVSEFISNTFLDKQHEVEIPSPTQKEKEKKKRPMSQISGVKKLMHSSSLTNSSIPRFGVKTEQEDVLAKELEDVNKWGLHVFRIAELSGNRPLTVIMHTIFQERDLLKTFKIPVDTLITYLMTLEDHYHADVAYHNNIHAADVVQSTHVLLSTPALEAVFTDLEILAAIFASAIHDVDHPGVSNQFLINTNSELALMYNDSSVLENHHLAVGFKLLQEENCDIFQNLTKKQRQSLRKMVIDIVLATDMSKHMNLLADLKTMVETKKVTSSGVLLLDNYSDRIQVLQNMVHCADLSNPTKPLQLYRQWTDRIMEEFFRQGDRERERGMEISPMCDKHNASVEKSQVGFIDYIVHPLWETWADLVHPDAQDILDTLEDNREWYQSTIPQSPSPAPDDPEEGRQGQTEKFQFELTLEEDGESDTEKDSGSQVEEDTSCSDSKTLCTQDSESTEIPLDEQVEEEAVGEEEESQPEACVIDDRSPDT

[21] = target: cGMP-dependent 3',5'-cyclic phosphodiesterase (Homo sapiens, UniProt O00408); test: Inhibition of human platelet PDE2 by [3H]cGMP scintillation proximity assay
cGMP-dependent 3',5'-cyclic phosphodiesterase, sequence (O00408 whole entry): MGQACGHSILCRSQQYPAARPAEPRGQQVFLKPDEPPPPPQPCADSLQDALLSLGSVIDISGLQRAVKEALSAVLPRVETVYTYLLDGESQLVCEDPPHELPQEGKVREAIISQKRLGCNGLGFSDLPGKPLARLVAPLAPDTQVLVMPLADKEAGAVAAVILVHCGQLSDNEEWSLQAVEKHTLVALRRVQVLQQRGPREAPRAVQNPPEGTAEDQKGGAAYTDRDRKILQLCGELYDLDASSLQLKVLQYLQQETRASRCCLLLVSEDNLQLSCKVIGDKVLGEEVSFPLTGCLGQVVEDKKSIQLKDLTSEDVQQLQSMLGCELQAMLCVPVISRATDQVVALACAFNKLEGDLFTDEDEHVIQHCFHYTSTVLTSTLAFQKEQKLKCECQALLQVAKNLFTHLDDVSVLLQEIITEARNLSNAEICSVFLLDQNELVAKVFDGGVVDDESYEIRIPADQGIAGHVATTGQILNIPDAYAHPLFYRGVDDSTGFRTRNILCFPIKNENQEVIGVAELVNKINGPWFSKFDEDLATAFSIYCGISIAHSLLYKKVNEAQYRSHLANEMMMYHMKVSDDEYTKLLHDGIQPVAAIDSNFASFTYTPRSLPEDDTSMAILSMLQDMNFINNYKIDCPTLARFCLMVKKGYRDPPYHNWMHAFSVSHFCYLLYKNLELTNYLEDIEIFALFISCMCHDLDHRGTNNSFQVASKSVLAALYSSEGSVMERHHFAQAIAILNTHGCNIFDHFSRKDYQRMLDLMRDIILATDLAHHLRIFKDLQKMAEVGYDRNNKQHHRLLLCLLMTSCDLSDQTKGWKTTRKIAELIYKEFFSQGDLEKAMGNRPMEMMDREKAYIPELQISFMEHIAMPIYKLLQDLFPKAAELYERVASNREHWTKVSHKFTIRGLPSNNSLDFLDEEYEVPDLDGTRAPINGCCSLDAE

[22] = target: High affinity 3',5'-cyclic-AMP phosphodiesterase 7A (Homo sapiens, UniProt Q13946); test: Inhibition of human recombinant PDE7A by […] scintillation proximity assay
High affinity 3',5'-cyclic-AMP phosphodiesterase 7A, sequence (Q13946 whole entry): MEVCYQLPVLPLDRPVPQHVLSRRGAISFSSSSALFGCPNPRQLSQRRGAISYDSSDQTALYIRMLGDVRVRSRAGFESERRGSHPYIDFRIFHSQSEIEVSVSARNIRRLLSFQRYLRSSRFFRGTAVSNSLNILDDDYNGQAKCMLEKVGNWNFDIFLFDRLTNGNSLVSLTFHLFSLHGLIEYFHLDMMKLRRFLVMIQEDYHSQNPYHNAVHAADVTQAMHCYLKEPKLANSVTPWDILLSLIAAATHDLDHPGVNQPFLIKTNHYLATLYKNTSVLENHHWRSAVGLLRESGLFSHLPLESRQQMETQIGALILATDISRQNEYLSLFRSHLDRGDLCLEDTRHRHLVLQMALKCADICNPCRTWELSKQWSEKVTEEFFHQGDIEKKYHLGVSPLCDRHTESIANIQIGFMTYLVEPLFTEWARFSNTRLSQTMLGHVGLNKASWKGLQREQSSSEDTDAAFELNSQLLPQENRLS

Row | Structure (SMILES) | IC50 [1] [nM] | IC50 [2] [nM] | IC50 [3] [nM] | IC50 [4] [nM] | further results
1 | COc1ccc(Cn2c(=O)n(C)c(=O)c3[nH]c(Cc4cncc5cc(OC)c(OC)cc45)nc32)cc1OC | 33 |  | 1820 | 3910 | 
2 | CC(C)Cn1c(=O)n(C)c(=O)c2[nH]c(Cc3cncc4ccccc34)nc21 | 34 | 1850 | 857 | 7290 | 
3 | COc1ccc2c(Cc3nc4c([nH]3)c(=O)n(C)c(=O)n4CC(C)C)cncc2c1 | 51 |  | 247 |  | 
4 | COc1ccc2cncc(Cc3nc4c([nH]3)c(=O)n(C)c(=O)n4CC(C)C)c2c1 [listing 1 of 2 here] |  | 2220 | 180 | 2850 | bioavailability [6]: 103%; clearance [7]: 118 mL/min/kg; half-life [8]: 21 min; Vd [9]: 2.9 L/kg; clearance [10]: 4 µL/min/mg; Ki [11]: 2300 nM; clearance [12]: 162 µL/min/mg; Vd [13]: 2.1 L/kg; bioavailability [14]: 1%; Papp A→B [5]: 13.8 ×10⁻⁶ cm/s; clearance [15]: 6 µL/min/mg; clearance [16]: 28.7 mL/min/kg; Ki [17]: 2800 nM; half-life [18]: 63.4 min
5 | COc1cc2cncc(C(C)c3nc4c([nH]3)c(=O)n(C)c(=O)n4CC(C)C)c2cc1OC (stereo unspecified) | 94 |  |  |  | 
6 | COc1cc2cncc(Cc3nc4c([nH]3)c(=O)n(CC(C)C)c(=O)n4CC(C)C)c2cc1OC | 462 |  |  |  | 
7 | COc1cc2cncc(Cc3nc4c(c(=O)n(C)c(=O)n4CC(C)C)n3C)c2cc1OC | 553 |  |  |  | 
8 | C=C(C)Cn1c(=O)n(C)c(=O)c2[nH]c(Cc3cncc4cc(OC)c(OC)cc34)nc21 | 30 |  | 333 |  | 
9 | COc1cc2cncc(Cc3nc4c([nH]3)c(=O)n(C)c(=O)n4Cc3ccc(NC(C)=O)cc3)c2cc1OC | 42 |  | 471 |  | 
10 | CC(C)Cn1c(=O)n(C)c(=O)c2[nH]c(Cc3cncc4cc5c(cc34)OCO5)nc21 | 10000 |  |  |  | 
11 | COc1ccc2cncc(Cc3nc4c([nH]3)c(=O)n(C)c(=O)n4CC(C)C)c2c1 [listing 2 of 2 here] |  |  |  |  | IC50 [19]: > 10000 nM; IC50 [20]: > 10000 nM; IC50 [21]: 4600 nM; IC50 [22]: > 10000 nM

The remaining molecules from weak to strong by IC50 [1], led by results:

Row | IC50 [1] [nM] | IC50 [2] [nM] | IC50 [3] [nM] | IC50 [4] [nM] | Structure (SMILES) | further results
12 | 28 |  | 1130 |  | COc1cc2cncc(Cc3nc4c([nH]3)c(=O)n(C)c(=O)n4CC3CCCCC3)c2cc1OC | 
13 | 26 |  | 525 |  | COc1cc2cnc(C)c(Cc3nc4c([nH]3)c(=O)n(C)c(=O)n4CC(C)C)c2cc1OC | 
14 | 25 |  | 65 |  | CC(C)Cn1c(=O)n(C)c(=O)c2[nH]c(CC3CC4CCC3C4)nc21 (stereo unspecified) | 
15 | 20 | 1640 | 823 | 1320 | COc1cc2cncc(Cc3nc4c([nH]3)c(=O)n(C)c(=O)n4CC3CC3)c2cc1OC | 
16 | 9 | 299 | 389 | 417 | COc1cc2cncc(Cc3nc4c([nH]3)c(=O)n(C)c(=O)n4CC(C)C)c2cc1OC | Papp A→B [5]: 31.8 ×10⁻⁶ cm/s
17 | 8 | 1060 | 294 | 2790 | COc1cc2cncc(Cc3nc4c([nH]3)c(=O)n(C)c(=O)n4CC(C)(C)C)c2cc1OC | Papp A→B [5]: 23.4 ×10⁻⁶ cm/s
18 | 6 | 2710 | 363 | 670 | COc1cc2cncc(Cc3nc4c([nH]3)c(=O)n(C)c(=O)n4CC(C)CO)c2cc1OC (racemic) | 
19 | 5 | 3130 | 399 | 3440 | COc1cc2cncc(Cc3nc4c([nH]3)c(=O)n(C)c(=O)n4Cc3ccc(NS(=O)(=O)C(C)C)cc3)c2cc1OC | 
20 | 2 | 42 | 226 | 72 | COc1cc2c(Cc3nc4c([nH]3)c(=O)n(C)c(=O)n4CC(C)C)cnc(C)c2cc1OC | Papp A→B [5]: 0.9 ×10⁻⁶ cm/s
